In ChEMBL document CHEMBL2401625, “Synthesis and evaluation of pharmacological properties of some new xanthone derivatives with piperazine moiety” (Bioorg Med Chem Lett, 2013):
Active and inactive are the calls of the source. The rule behind the calls is not given here.

Assays:
[1] = tested on: Rattus norvegicus; experiment: Protective index, ratio of TD50 for po dosed Sprague-Dawley rat assessed as minimal motor impairment by rotorod test to ED50 for po dosed Sprague-Dawley rat assessed as protection against maximal electroshock-induced seizures; format: functional
Summary of the method: (§1)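 Quantitative oral assay in rats, run at a time to peak effect of 4 h. ED50 is the dose protecting 50% of animals against MES or ScMet seizures, with 95% confidence interval. TD50 is the dose giving neurotoxicity in 50% of animals. PI = TD50/ED50.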

[2] = Neurotoxicity in po dosed Sprague-Dawley rat assessed as minimal motor impairment by rotorod test; format: toxicity, organism-based; details: in vivo
[3] = tested on: Rattus norvegicus; experiment: Anticonvulsant activity in po dosed Sprague-Dawley rat assessed as protection against subcutaneous metrazole-induced seizures after 4 hrs; format: functional; summary of the method: as §1
[4] = tested on: Rattus norvegicus; experiment: Anticonvulsant activity in po dosed Sprague-Dawley rat assessed as protection against maximal electroshock-induced seizures after 4 hrs; format: functional; summary of the method: as §1
[5] = tested on: Mus musculus; experiment: Neurotoxicity in CF1 mouse assessed as minimal motor impairment at 300 mg/kg, ip after 4 hrs by rotorod test; format: toxicity, organism-based; parameters: dose 300 mg/kg, route intraperitoneal; details: in vivo
Summary of the method: (§2)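 Rotarod neurotoxicity screen in mice dosed i.p. at 30, 100 or 300 mg/kg, read 0.5 or 4 h after dosing. The animal must stay on a rod rotating at 6 rpm without falling, measured 3 times within 1 min. A fall counts as minimal motor impairment. Result is recorded as impaired animals over animals used.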

[6] = tested on: Mus musculus; experiment: Neurotoxicity in CF1 mouse assessed as minimal motor impairment at 30 mg/kg, ip after 4 hrs by rotorod test; format: toxicity, organism-based; parameters: dose 30 mg/kg, route intraperitoneal; details: in vivo; summary of the method: as §2
[7] = tested on: Mus musculus; experiment: Neurotoxicity in CF1 mouse assessed as minimal motor impairment at 100 mg/kg, ip after 4 hrs by rotorod test; format: toxicity, organism-based; parameters: dose 100 mg/kg, route intraperitoneal; details: in vivo; summary of the method: as §2
[8] = tested on: Mus musculus; experiment: Neurotoxicity in CF1 mouse assessed as minimal motor impairment at 300 mg/kg, ip after 0.5 hrs by rotorod test; format: toxicity, organism-based; parameters: dose 300 mg/kg, route intraperitoneal; details: in vivo; summary of the method: as §2
[9] = tested on: Mus musculus; experiment: Neurotoxicity in CF1 mouse assessed as minimal motor impairment at 100 mg/kg, ip after 0.5 hrs by rotorod test; format: toxicity, organism-based; parameters: dose 100 mg/kg, route intraperitoneal; details: in vivo; summary of the method: as §2
[10] = tested on: Mus musculus; experiment: Neurotoxicity in CF1 mouse assessed as minimal motor impairment at 30 mg/kg, ip after 0.5 hrs by rotorod test; format: toxicity, organism-based; parameters: dose 30 mg/kg, route intraperitoneal; details: in vivo; summary of the method: as §2
[11] = tested on: Rattus norvegicus; experiment: Neurotoxicity in Sprague-Dawley rat assessed as minimal motor impairment at 30 mg/kg, po after 1 hr by rotorod test; details: in vivo
[12] = tested on: Rattus norvegicus; experiment: Neurotoxicity in Sprague-Dawley rat assessed as minimal motor impairment at 30 mg/kg, po after 4 hrs by rotorod test; details: in vivo
[13] = tested on: Rattus norvegicus; experiment: Neurotoxicity in Sprague-Dawley rat assessed as minimal motor impairment at 30 mg/kg, po after 2 hrs by rotorod test; details: in vivo
[14] = tested on: Rattus norvegicus; experiment: Neurotoxicity in Sprague-Dawley rat assessed as minimal motor impairment at 30 mg/kg, po after 0.5 hrs by rotorod test; details: in vivo
[15] = tested on: Rattus norvegicus; experiment: Neurotoxicity in Sprague-Dawley rat assessed as minimal motor impairment at 30 mg/kg, po after 0.25 hrs by rotorod test; details: in vivo
[16] = tested on: Rattus norvegicus; experiment: Anticonvulsant activity in Sprague-Dawley rat assessed as protection against maximal electroshock-induced seizures at 30 mg/kg, po after 2 hrs; format: functional, organism-based; parameters: dose 30 mg/kg
Summary of the method: (§3)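 Rats dosed orally at 30 mg/kg and tested in MES at several time points after dosing. Protection means seizures were prevented. Result is recorded as number of animals protected over number tested.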

[17] = tested on: Rattus norvegicus; experiment: Anticonvulsant activity in Sprague-Dawley rat assessed as protection against maximal electroshock-induced seizures at 30 mg/kg, po after 1 hr; format: functional, organism-based; parameters: dose 30 mg/kg; summary of the method: as §3
[18] = tested on: Rattus norvegicus; experiment: Anticonvulsant activity in Sprague-Dawley rat assessed as protection against maximal electroshock-induced seizures at 30 mg/kg, po after 0.5 hrs; format: functional, organism-based; parameters: dose 30 mg/kg; summary of the method: as §3
[19] = tested on: Mus musculus; experiment: Anticonvulsant activity in CF1 mouse assessed as protection against maximal electroshock-induced seizures at 30 mg/kg, ip after 0.5 hrs; format: functional, organism-based; parameters: dose 30 mg/kg
Summary of the method: (§4)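 Mice given compound i.p. at 30, 100 or 300 mg/kg and tested 0.5 or 4 h after dosing. Seizures were induced by maximal electroshock (MES) or subcutaneous metrazole (ScMet). Prevention of seizures counts as protection. Result is recorded as number of animals protected over number tested.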

[20] = organism: Rattus norvegicus; experiment: Displacement of [3H]CGP-12177 from beta1-adrenergic receptor in rat cerebral cortex at 50 uM after 60 mins by scintillation counting; format: tissue-based
[21] = tested on: Rattus norvegicus; experiment: Anticonvulsant activity in Sprague-Dawley rat assessed as protection against maximal electroshock-induced seizures at 30 mg/kg, po after 0.25 hrs; format: functional, organism-based; parameters: dose 30 mg/kg; summary of the method: as §3
[22] = tested on: Mus musculus; experiment: Anticonvulsant activity in CF1 mouse assessed as protection against subcutaneous metrazole-induced seizures at 300 mg/kg, ip after 4 hrs; format: functional, organism-based; parameters: dose 300 mg/kg; summary of the method: as §4
[23] = tested on: Mus musculus; experiment: Anticonvulsant activity in CF1 mouse assessed as protection against subcutaneous metrazole-induced seizures at 100 mg/kg, ip after 4 hrs; format: functional, organism-based; parameters: dose 100 mg/kg; summary of the method: as §4
[24] = tested on: Mus musculus; experiment: Anticonvulsant activity in CF1 mouse assessed as protection against subcutaneous metrazole-induced seizures at 30 mg/kg, ip after 4 hrs; format: functional, organism-based; parameters: dose 30 mg/kg; summary of the method: as §4
[25] = tested on: Mus musculus; experiment: Anticonvulsant activity in CF1 mouse assessed as protection against subcutaneous metrazole-induced seizures at 300 mg/kg, ip after 0.5 hrs; format: functional, organism-based; parameters: dose 300 mg/kg; summary of the method: as §4
[26] = tested on: Mus musculus; experiment: Anticonvulsant activity in CF1 mouse assessed as protection against subcutaneous metrazole-induced seizures at 100 mg/kg, ip after 0.5 hrs; format: functional, organism-based; parameters: dose 100 mg/kg; summary of the method: as §4
[27] = tested on: Mus musculus; experiment: Anticonvulsant activity in CF1 mouse assessed as protection against subcutaneous metrazole-induced seizures at 30 mg/kg, ip after 0.5 hrs; format: functional, organism-based; parameters: dose 30 mg/kg; summary of the method: as §4
[28] = tested on: Mus musculus; experiment: Anticonvulsant activity in CF1 mouse assessed as protection against maximal electroshock-induced seizures at 300 mg/kg, ip after 4 hrs; format: functional, organism-based; parameters: dose 300 mg/kg; summary of the method: as §4
[29] = tested on: Mus musculus; experiment: Anticonvulsant activity in CF1 mouse assessed as protection against maximal electroshock-induced seizures at 100 mg/kg, ip after 4 hrs; format: functional, organism-based; parameters: dose 100 mg/kg; summary of the method: as §4
[30] = tested on: Mus musculus; experiment: Anticonvulsant activity in CF1 mouse assessed as protection against maximal electroshock-induced seizures at 30 mg/kg, ip after 4 hrs; format: functional, organism-based; parameters: dose 30 mg/kg; summary of the method: as §4

For `COc1ccc2c(=O)c3cc(CN4CCN(Cc5ccccc5)CC4)ccc3oc2c1`, the “Ratio TD50/ED50” value [1] was greater than 2.86, the TD50 [2] was greater than 300 mg/kg and the ED50 [3] was greater than 250 mg/kg. For the same molecule, the ED50 [4] was 105 mg/kg, the Activity [5] was “Non-toxic” and the Activity [6] was “Non-toxic”. The Activity [7] was “Non-toxic”, the Activity [8] was “Non-toxic” and the Activity [9] was “Non-toxic”. For the same molecule, the Activity [10] was “Non-toxic”, the Activity [11] was “Non-toxic” and the Activity [12] was “Non-toxic”. For the same molecule, the Activity [13] was “Non-toxic”, the Activity [14] was “Non-toxic” and the Activity [15] was “Non-toxic”.
With `COc1ccc2c(=O)c3cc(CN4CCN(C)CC4)ccc3oc2c1` the Activity [16] was “inactive”, the Activity [17] was “inactive” and the Activity [18] was “inactive”. The Activity [19] was “inactive”, the inhibition [20] was “inactive” and the Activity [21] was “inactive”. For the same molecule, the Activity [22] was “inactive”, the Activity [23] was “inactive” and the Activity [24] was “inactive”. For the same molecule, the Activity [25] was “inactive”, the Activity [26] was “inactive” and the Activity [27] was “inactive”. For the same molecule, the Activity [28] was “Active”, the Activity [29] was “inactive” and the Activity [30] was “inactive”.
